The array DNA melting data of Ke et al. (doi:10.1101/2024.01.08.574731)

How the values were obtained:
[1] = folding enthalpy; higher = less favourable; fluorescence melt of hairpins on a sequencing array, two-state fit; settings: sodium 0.088 M
In short: (§1)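 Bootstrapped two-state fits yielded melting temperature and folding enthalpy for library hairpins. Cy3 fluorescence, with annealed Cy3 and quencher oligos, was imaged on a sequenced MiSeq flow cell in 50 mM Na-HEPES pH 8.0, 25 mM NaCl in 2.5 °C steps up to 60 °C, and normalised to pre-quench Cy3 and to control constructs. Four replicates were combined by inverse variance, and fitted temperatures were raised by 9.35 °C to match UV melts.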

[2] = melting temperature; fluorescence melt of hairpins on a sequencing array, two-state fit, raised by 9.35 °C to match UV melts; settings: sodium 0.088 M
In short: as §1

Sequence | folding enthalpy [1] | Tm [2]
GCGCACGAAAGTGGTCGC ((((((....)))..))) | -13.8 kcal/mol | 53.4 °C
GCGCACGGAAACACGCGC ((((..(....)..)))) | -32.9 kcal/mol | 51.6 °C
GCGCACGGAAACGCACGC (((..((....))..))) | -31.2 kcal/mol | 42.2 °C
GCGCACGGAAACGTGTGC ((.((((....)))).)) | -41 kcal/mol | 67.7 °C
GCGCAGACGAAAGTCCGC (((..(((....)))))) | -25 kcal/mol | 52.4 °C
GCGCAGCGAAAGCAGAGC ((.(.((....)).).)) | -15.7 kcal/mol | 54.6 °C
GCGCAGCGAAAGCTAAGC ((..(((....)))..)) | -17.7 kcal/mol | 58.4 °C
GCGCAGCGAAAGCTACGC (((.(((....))).))) | -35 kcal/mol | 53.5 °C
GCGCAGTCGAAAGACCGC (((..(((....)))))) | -26.1 kcal/mol | 52.8 °C
GCGCATACGAAAGTACGC (((..(((....)))))) | -22.7 kcal/mol | 44.9 °C
GCGCATCGAAAGATTCGC (((.(((....))).))) | -38.9 kcal/mol | 52.2 °C
GCGCATTCGAAAGAACGC (((..(((....)))))) | -18.8 kcal/mol | 41.4 °C
GCGCCAACGAAAGTTCGC (((..(((....)))))) | -24.3 kcal/mol | 43.5 °C
GCGCCACGAAAGTGCCGC (((.(((....))).))) | -26.9 kcal/mol | 56.3 °C
GCGCCCCGAAAGGGTCGC (((.(((....))).))) | -45.8 kcal/mol | 68 °C
GCGCCCGAAAGGGGACGC ((((((....)))..))) | -19.6 kcal/mol | 62.2 °C
GCGCCCGGAAACGGACGC (((.(((....))).))) | -47 kcal/mol | 66.1 °C
GCGCCCGTGCGC ((((....)))) | -10.3 kcal/mol | 66.5 °C
GCGCCGCGAAAGCACCGC (((..((....))..))) | -16.7 kcal/mol | 46.2 °C
GCGCCGCGAAAGCTGAGC ((.(.((....)).).)) | -20 kcal/mol | 57.5 °C
GCGCCGGGAAACCGACGC (((.(((....))).))) | -46.8 kcal/mol | 60.9 °C
GCGCCTCGAAAGAGTCGC (((.(((....))).))) | -38.3 kcal/mol | 58.7 °C
GCGCCTGGAAACAAGCGC ((((.((....)).)))) | -41.6 kcal/mol | 52.8 °C
GCGCGACCGAAAGGTCGC (((..(((....)))))) | -5.08 kcal/mol | 68.5 °C

Sequence | folding enthalpy [1] | Tm [2]
GCGCGAGGAAACCCACGC (((.(.(....).).))) | -20.3 kcal/mol | 40 °C
GCGCGAGGAAACTCGCAC (.(((((....))))).) | -11.4 kcal/mol | 49.4 °C
GCGCGAGGAAACTCGTGC ((.((((....)))).)) | -42.3 kcal/mol | 62.9 °C
GCGCGCGAAAGCGCTCGC ((((((....)))..))) | -10.5 kcal/mol | 59.4 °C
GCGCGCGAAAGCGGACGC ((((((....)))..))) | -16.5 kcal/mol | 64.9 °C
GCGCGGCGAAAGCAACGC (((..((....))..))) | -15.8 kcal/mol | 60 °C
GCGCGGCGAAAGCCTCGC (((.(((....))).))) | -26.2 kcal/mol | 66.7 °C
GCGCGTCGAAAGACACGC (((.(((....))).))) | -45.5 kcal/mol | 62.9 °C
GCGCGTGGAAACACGCAC (.(((((....))))).) | -9.64 kcal/mol | 54.7 °C
GCGCTAGGAAACCAGCGC (((((.(....).))))) | -45.4 kcal/mol | 57.3 °C
GCGCTCGAAAGAGAACGC ((((((....)))..))) | -30.8 kcal/mol | 50.4 °C
GCGCTCGAAAGAGCACGC ((((((....)))..))) | -16.7 kcal/mol | 60 °C
GCGCTCGAAAGAGTCGC ((((((....))).))) | -30.6 kcal/mol | 57.7 °C
GCGCTGCGAAAGCAAGGC ((..(((....)))..)) | -16 kcal/mol | 46.7 °C
GCGCTGCGAAAGCACGGC ((..(((....)))..)) | -15.1 kcal/mol | 51.5 °C
GCGCTGGGAAACTGGCGC ((((..(....)..)))) | -49.8 kcal/mol | 57.3 °C
GCGCTTCGAAAGAACCGC (((.(((....))).))) | -31.7 kcal/mol | 46.4 °C
GCGCTTGGAAACAAACGC (((.(((....))).))) | -34.1 kcal/mol | 48 °C
GCGGAAACCGC ((((...)))) | -23 kcal/mol | 52.9 °C
GCGGAAACGAAAGTTCGC (((..(((....)))))) | -27.5 kcal/mol | 48.8 °C
GCGGAAGCGAAAGCTCGC (((..(((....)))))) | -31.5 kcal/mol | 52.1 °C
GCGGAAGGCCGC ((((....)))) | -21.7 kcal/mol | 53.1 °C
GCGGAATTCCGC ((((....)))) | -36.5 kcal/mol | 56.3 °C
GCGGACAACCGC ((((....)))) | -19.5 kcal/mol | 53.1 °C

Sequence | folding enthalpy [1] | Tm [2]
GCGGACACCCGC ((((....)))) | -20.9 kcal/mol | 53.5 °C
GCGGACAGCCGC ((((....)))) | -17.4 kcal/mol | 53.8 °C
GCGGACCCCGC ((((...)))) | -20.9 kcal/mol | 54.4 °C
GCGGACCGCCGC ((((....)))) | -19.1 kcal/mol | 55.8 °C
GCGGACCTCCGC ((((....)))) | -27.4 kcal/mol | 55.9 °C
GCGGACGAAAGTCCCCGC ((((((....)))..))) | -12.7 kcal/mol | 45.8 °C
GCGGACGAAAGTCGGCGC ((((((....)))..))) | -26.7 kcal/mol | 68 °C
GCGGACGAAAGTCGTCGC ((((((....)))..))) | -22.8 kcal/mol | 52.6 °C
GCGGACGAAAGTCTACGC ((((((....)))..))) | -28.8 kcal/mol | 52.2 °C
GCGGACGGAAACACCCGC ((((..(....)..)))) | -26.9 kcal/mol | 41.9 °C
GCGGACGGAAACGCCCGC ((((.((....)).)))) | -36.7 kcal/mol | 67.8 °C
GCGGACGGAAACGTCCAC (.(((((....))))).) | -12.2 kcal/mol | 51.1 °C
GCGGACGTCCGC ((((....)))) | -53.7 kcal/mol | 60.8 °C
GCGGACTTCCGC ((((....)))) | -23.2 kcal/mol | 57.4 °C
GCGGAGCCCCGC ((((....)))) | -10.7 kcal/mol | 55.8 °C
GCGGAGCCCGC ((((...)))) | -11.3 kcal/mol | 49.4 °C
GCGGAGCGAAAGCAGCGC (((..((....))..))) | -17.1 kcal/mol | 58 °C
GCGGAGCGAAAGCCCTGC ((.(.((....)).).)) | -10.6 kcal/mol | 43.7 °C
GCGGAGCGAAAGCTAGGC ((..(((....)))..)) | -9.5 kcal/mol | 41.9 °C
GCGGAGCGAAAGCTTAGC ((..(((....)))..)) | -14.1 kcal/mol | 52.3 °C
GCGGAGGGAAACTTCCGC (((((.(....).))))) | -35.4 kcal/mol | 57.9 °C
GCGGAGTGCCGC ((((....)))) | -13.7 kcal/mol | 57.1 °C
GCGGATACCGC ((((...)))) | -25.8 kcal/mol | 57.1 °C
GCGGATACGAAAGTACGC (((..(((....)))))) | -27 kcal/mol | 49.4 °C

Sequence | folding enthalpy [1] | Tm [2]
GCGGATGACCGC ((((....)))) | -21.6 kcal/mol | 54.8 °C
GCGGATTACCGC ((((....)))) | -20 kcal/mol | 54.9 °C
GCGGATTCCCGC ((((....)))) | -20.8 kcal/mol | 55 °C
GCGGCACCCCGC ((((....)))) | -24.8 kcal/mol | 53.8 °C
GCGGCAGCGAAAGCTCGC (((..(((....)))))) | -11.7 kcal/mol | 51.5 °C
GCGGCAGGAAACCACCGC ((((..(....)..)))) | -25.9 kcal/mol | 45.2 °C
GCGGCAGGAAACTGCCAC (.(((((....))))).) | -10.8 kcal/mol | 54.6 °C
GCGGCAGGAAACTGCTGC ((.((((....)))).)) | -43.2 kcal/mol | 62.9 °C
GCGGCCACCGC ((((...)))) | -19.6 kcal/mol | 59.5 °C
GCGGCCCACCGC ((((....)))) | -19.6 kcal/mol | 60 °C
GCGGCCGAAAGGCCCCGC ((((((....)))..))) | -10.3 kcal/mol | 48.1 °C
GCGGCCGAAAGGCTTCGC ((((((....)))..))) | -17.1 kcal/mol | 53.5 °C
GCGGCCGCGAAAGCGCGC (((..(((....)))))) | -11.6 kcal/mol | 59.5 °C
GCGGCCGGAAACGGCCAC (.(((((....))))).) | -9.59 kcal/mol | 53 °C
GCGGCCTCCCGC ((((....)))) | -22.3 kcal/mol | 56.3 °C
GCGGCGCGAAAGCGTAGC ((..(((....)))..)) | -26.1 kcal/mol | 65.8 °C
GCGGCGCGAAAGCTGCGC (((..((....))..))) | -26.1 kcal/mol | 63.3 °C
GCGGCGGTCCGC ((((....)))) | -17.6 kcal/mol | 58.7 °C
GCGGCGTACCGC ((((....)))) | -17.2 kcal/mol | 64.7 °C
GCGGCGTCGAAAGACCGC (((..(((....)))))) | -27.5 kcal/mol | 54.6 °C
GCGGCTAACCGC ((((....)))) | -26.2 kcal/mol | 56.5 °C
GCGGCTATCCGC ((((....)))) | -20.1 kcal/mol | 61.2 °C
GCGGCTCCCCGC ((((....)))) | -22.1 kcal/mol | 54.8 °C
